Our source for the survival, MIC and Activity values is ChEMBL document CHEMBL3112487, “Synthesis and antifungal activity of ASP9726, a novel echinocandin with potent Aspergillus hyphal growth inhibition” (2014).

The term MIC denotes the smallest concentration in the dilution series that meets the test's criterion for growth inhibition.

Assay [1] concerns Aspergillus fumigatus. Nature of the assay: Antifungal activity against Aspergillus fumigatus 20030 in ICR mouse invasive pulmonary aspergillosis model assessed as survival rate at 1.5 mg/kg, iv qd administered for 10 days measured on day 11 relative to control. It counts as functional.
Assay [2] deals with Aspergillus fumigatus. Nature of the assay: Antifungal activity against Aspergillus fumigatus 20030 in ICR mouse invasive pulmonary aspergillosis model assessed as survival rate at 3 mg/kg, iv qd administered for 10 days measured on day 11 relative to control. In kind it is functional.
The subject of the next assay is Nakaseomyces glabratus. Nature of the assay: Antifungal activity against echinocandin-resistant Candida glabrata FP2307 in human serum assessed as hyphal growth inhibition after 48 hrs by microscopic analysis. It counts as functional. The method in brief: (§1)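 Susceptibility testing followed CLSI M27-A3 or M38-A2 standards, using human serum as the growth medium. Fungi were exposed to drug and incubated at 37 °C under 5% CO2 for 48 h.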

For a further assay, the system named is Candida albicans. Kind of assay: Antifungal activity against Candida albicans 20015 in human serum assessed as hyphal growth inhibition after 48 hrs by microscopic analysis. Particulars: Candida albicans, 20015, Serum. In kind it is functional. The gist of the method: as §1
Assay [3] concerns Aspergillus fumigatus. Kind of assay: Antifungal activity against Aspergillus fumigatus 20024 in human serum assessed as formation of small, rounded and compact microcolonies with severely stunted hypha at 4 fold MEC after 48 hrs by microscopic analysis. It counts as functional, organism-based.
The test system of a further assay is Candida parapsilosis. Nature of the assay: Antifungal activity against Candida parapsilosis 20009 in human serum assessed as hyphal growth inhibition after 48 hrs by microscopic analysis. As to conditions: Lodderomyces parapsilosis, 20009, Serum. In kind it is functional. The gist of the method:
as §1

The subject of assay [4] is Aspergillus fumigatus. Kind of assay: Antifungal activity against Aspergillus fumigatus 20024 in human serum assessed as hyphal growth inhibition after 48 hrs by microscopic analysis. It counts as functional. As to conditions: Aspergillus fumigatus, 20024, Serum. The gist of the method:
as §1

Assay [5] relates to Aspergillus fumigatus. Kind of assay: Antifungal activity against Aspergillus fumigatus 20024 in human serum assessed as formation of large microcolonies with elongated hypha in all direction at 4 fold MEC after 48 hrs by microscopic analysis. In kind it is functional, organism-based.

Molecules are shown by their SMILES. Converted amounts (≈) assume the structure as drawn. The source made the active and inactive calls.

`COc1cc(C[C@@H](O)[C@@H]2NC(=O)[C@@H]3C[C@@H](O)CN3C(=O)[C@H]([C@@H](C)O)NC(=O)[C@@H](NC[C@H]3CC[C@H](c4nnc(-c5ccc(N6CCC(OC)(C7CCCCC7)CC6)cc5)s4)CC3)C[C@@H](O)CNC(=O)[C@@H]3[C@@H](O)[C@@H](C)CN3C(=O)[C@H]([C@H](O)CCNC(CO)CO)NC2=O)ccc1O`: the survival at 1.5 mg/kg with Aspergillus fumigatus [1] was found to be 40%. Moreover, in the assay with Aspergillus fumigatus [2], the survival at 3 mg/kg turned out to be 70%. For the same compound, the MIC in the assay on Nakaseomyces glabratus was 2 µg/mL (≈ 1.48 µM); with Candida albicans, 0.25 µg/mL (≈ 0.185 µM); in the assay with Candida parapsilosis, 4 µg/mL (≈ 2.96 µM); with Aspergillus fumigatus [4], 0.25 µg/mL (≈ 0.185 µM). The outcome in the assay with Aspergillus fumigatus [3] was Active.
With `CC[C@H](C)C[C@H](C)CCCCCCCCC(=O)N[C@H]1C[C@@H](O)[C@@H](NCCN)NC(=O)[C@@H]2[C@@H](O)CCN2C(=O)[C@H]([C@H](O)CCN)NC(=O)[C@H]([C@H](O)[C@@H](O)c2ccc(O)cc2)NC(=O)[C@@H]2C[C@@H](O)CN2C(=O)[C@H]([C@@H](C)O)NC1=O` [CASPOFUNGIN], the survival at 1.5 mg/kg in the assay with Aspergillus fumigatus [1] stood at 10%. Besides, the survival at 3 mg/kg with Aspergillus fumigatus [2] was found to be 20%. For the same compound, the MIC with Nakaseomyces glabratus is greater than 64 µg/mL; with Candida albicans it was 0.25 µg/mL (≈ 0.229 µM); in the assay with Candida parapsilosis, 64 µg/mL (≈ 58.5 µM); in the assay with Aspergillus fumigatus [4] it was 0.5 µg/mL (≈ 0.457 µM). For the same compound, the outcome in the assay with Aspergillus fumigatus [5] was inactive.
